pIC50, pKi: −log10 of the molar value.

The pIC50 is −log10 of the IC50, conventionally taken in molar units. The pKi is the Ki on a negative log10 scale, so that one unit is a factor of ten. Lower therefore signals a high Ki. The term half-life denotes the time in which the quantity being followed falls by half.

Data set [1] has as its system Plasmodium falciparum. The data set is described as follows: Antimalarial activity against Plasmodium falciparum 3D7. Type of data set: functional, organism-based. The gist of the method: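 Parasites grown in human O+ erythrocytes in RPMI 1640 with 10% human serum and 50 µM hypoxanthine. Compounds from 10 mg/mL DMSO stocks were serially 2-fold diluted and added to culture at 2% hematocrit and 2% parasitemia. Incubation was 48 h at 37 °C under 95% N2/3% CO2/2% O2.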

For the next data set, the system named is CHO. As to the kind of experiment: Cytotoxicity against CHO cells. Type of data set: cell-based. The conditions noted are these: Cricetulus griseus. The gist of the method:
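CHO cells in RPMI 1640 with 10% fetal calf serum, 25 mM HEPES and gentamicin were grown to 50% confluency. Compounds from 10 mg/mL DMSO stocks were added as a serial dilution series, with DMSO-only controls. After 48 h, MTT was added for 1 h and formazan dissolved in DMSO. Absorbance at 650 nm; IC50 by nonlinear regression of dose–response.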

A short description of data set [2]: Inhibition of Plasmodium falciparum ODCase.
Data set [3] is described as follows: Inhibition of Plasmodium vivax ODCase. The procedure, abridged:
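Calorimetric assay of P. vivax ODCase: enzyme (50 or 70 nM) was mixed with inhibitor (40–250 µM) in 50 mM Tris with 1 mM DTT, and activity was started by a single OMP injection to a final 12 µM. Competitive Ki was determined. For time-dependent inactivation, 50 µM enzyme was incubated at 25 °C in Tris pH 8.0 with 37.5–75 mM inhibitor for 1–48 h, then diluted 1000-fold and assayed.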

Data set [4] in a line: Stability assessed as half life of hydrolysis. Type of data set: physicochemical.
The nature of data set [5]: Inhibition of Methanobacterium thermoautotrophicum ODCase. Further details: species or system Methanothermobacter thermautotrophicus.
In data set [6] the test system is Methanothermobacter thermautotrophicus.
The test system of data set [7] is Plasmodium falciparum.

Regarding `N#Cc1cc(=O)[nH]c(=O)n1[C@@H]1O[C@H](CO)[C@@H](O)[C@H]1O`, the values for the pIC50 in the data set with Plasmodium falciparum [1] and in the data set with CHO were 3.35 and under 2.82, respectively.

For the molecule `Nc1cc(=O)[nH]c(=O)n1[C@@H]1O[C@H](CO)[C@@H](O)[C@H]1O`, the negative logarithm of the IC50 (pIC50) in the data set on Plasmodium falciparum [1] and in the data set with CHO was under 2.82 throughout.

As to `CNc1cc(=O)[nH]c(=O)n1[C@@H]1O[C@H](CO)[C@@H](O)[C@H]1O`, the pIC50 in the data set on Plasmodium falciparum [1] is 4.55; in the data set on CHO, 4.14.

`Cc1cc(=O)[nH]c(=O)n1[C@@H]1O[C@H](COP(=O)(O)O)[C@@H](O)[C@H]1O`: the figures for the pKi in data set [2] and in data set [3] were 4.47 and 4.65, respectively.

Take `[N-]=[N+]=Nc1cc(=O)[nH]c(=O)n1[C@@H]1O[C@H](CO)[C@@H](O)[C@H]1O`: the pIC50 in the data set on Plasmodium falciparum [1] is 2.91; in the data set with CHO it was under 2.82.

On to `CN(C)c1cc(=O)[nH]c(=O)n1[C@@H]1O[C@H](CO)[C@@H](O)[C@H]1O`, for which the results for the pIC50 in the data set with Plasmodium falciparum [1] and in the data set with CHO were 4.50 and 4.17, respectively.

In the case of `N#Cc1cc(=O)[nH]c(=O)n1[C@@H]1O[C@H](COP(=O)(O)O)[C@@H](O)[C@H]1O`, in data set [4], the half-life was 5 h. Moreover, the negative logarithm of the Ki (pKi) in data set [3] is 4.21.

Take `Cc1cc(=O)[nH]c(=O)n1[C@@H]1O[C@H](CO)[C@@H](O)[C@H]1O`: the figures for the pIC50 in the data set with Plasmodium falciparum [1] and in the data set on CHO were 3.28 and under 2.93, respectively.

On to `O=c1cc(I)n([C@@H]2O[C@H](CO)[C@@H](O)[C@H]2O)c(=O)[nH]1`, for which the pIC50 is 5.21 in the data set with Plasmodium falciparum [1] and 3.44 in the data set with CHO.

Regarding `[N-]=[N+]=Nc1cc(=O)[nH]c(=O)n1[C@@H]1O[C@H](COP(=O)(O)O)[C@@H](O)[C@H]1O`, the pKi in data set [2] is 5.70; in data set [5] it was 6.72. Further, the KI is 0.63 µM in data set [6] and 7.3 µM in the data set with Plasmodium falciparum [7]. For the same molecule, the Kinact in data set [6] was determined as 61.2 h⁻¹; with Plasmodium falciparum [7], 0.35 h⁻¹.

Values taken from ChEMBL document CHEMBL1140735, “Structure-activity relationships of C6-uridine derivatives targeting plasmodia orotidine monophosphate decarboxylase” (J Med Chem, 2008).
